Data set [1] addresses T1, Prostaglandin G/H synthase 2 (Homo sapiens) (UniProt P35354).
T1 sequence (whole entry): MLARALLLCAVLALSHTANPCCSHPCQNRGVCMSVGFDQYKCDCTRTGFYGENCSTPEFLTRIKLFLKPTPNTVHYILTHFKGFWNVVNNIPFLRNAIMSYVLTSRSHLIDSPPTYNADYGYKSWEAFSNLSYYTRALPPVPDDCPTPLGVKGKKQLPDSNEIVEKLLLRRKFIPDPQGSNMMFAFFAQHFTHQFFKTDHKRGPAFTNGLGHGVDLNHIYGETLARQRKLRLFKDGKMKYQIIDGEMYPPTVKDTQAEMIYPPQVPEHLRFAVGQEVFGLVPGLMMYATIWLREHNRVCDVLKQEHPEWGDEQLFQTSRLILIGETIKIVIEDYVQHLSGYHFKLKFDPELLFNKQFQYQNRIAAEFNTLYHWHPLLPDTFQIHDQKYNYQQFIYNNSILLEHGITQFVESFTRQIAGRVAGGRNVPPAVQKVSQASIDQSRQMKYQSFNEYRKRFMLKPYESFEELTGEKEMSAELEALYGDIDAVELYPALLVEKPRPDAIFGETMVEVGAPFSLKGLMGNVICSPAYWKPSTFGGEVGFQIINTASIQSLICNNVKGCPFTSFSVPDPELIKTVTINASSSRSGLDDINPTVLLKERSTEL
In words: Inhibition of human recombinant COX2-mediated 12-HHT formation assessed as remaining activity at 10 uM preincubated for 5 mins before arachidonic acid addition by HPLC analysis. A digest of the protocol: (§1)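 Cell-free enzyme assays. Data given either as IC50 or as remaining enzyme activity at 10 µM test concentration.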

Data set [2] deals with T2, Presenilin-1 (Homo sapiens, UniProt P49768). In words: Activation of wild-type human presenilin-1 stably overexpressed in CHO cells co-expressing wild-type human amyloid precursor protein assessed as amyloid beta 38 formation after 24 hrs by ELISA. In kind it is cell-based. In general terms: An ELISA detects its analyte on a solid surface through an enzyme-linked reagent.

In data set [3] the target is T3, Prostaglandin G/H synthase 1 (Ovis aries) (UniProt P05979).
T3 sequence (whole entry): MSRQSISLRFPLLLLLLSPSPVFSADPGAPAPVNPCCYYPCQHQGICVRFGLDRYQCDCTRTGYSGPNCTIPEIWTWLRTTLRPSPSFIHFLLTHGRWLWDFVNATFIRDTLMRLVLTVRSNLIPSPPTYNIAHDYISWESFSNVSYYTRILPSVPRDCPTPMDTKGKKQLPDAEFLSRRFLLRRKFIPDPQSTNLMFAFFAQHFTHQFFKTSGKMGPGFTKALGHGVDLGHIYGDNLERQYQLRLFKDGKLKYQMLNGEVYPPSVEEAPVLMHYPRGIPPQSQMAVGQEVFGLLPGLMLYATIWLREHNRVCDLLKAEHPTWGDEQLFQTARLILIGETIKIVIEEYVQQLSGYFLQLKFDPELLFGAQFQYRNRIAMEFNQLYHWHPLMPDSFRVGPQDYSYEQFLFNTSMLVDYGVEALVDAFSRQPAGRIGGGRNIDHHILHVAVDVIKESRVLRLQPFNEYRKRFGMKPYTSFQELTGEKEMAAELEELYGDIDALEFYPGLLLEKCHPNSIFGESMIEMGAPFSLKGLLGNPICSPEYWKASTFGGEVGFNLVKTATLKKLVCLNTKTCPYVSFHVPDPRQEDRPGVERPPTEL
The experiment in a line: Inhibition of ovine COX1-mediated 12-HHT formation assessed as remaining activity at 10 uM preincubated for 5 mins before arachidonic acid addition by HPLC analysis. A digest of the protocol:
as §1

Data set [4] in a line: Cytotoxicity against human Jurkat cells assessed as reduction in cell viability up to 30 uM after 24 to 48 hrs by MTT assay. In kind it is cell-based. Conditions: read-out: INH. (Formazan colour is commonly taken as a measure of viable cells.)
Data set [5] concerns the target T4, Prostaglandin G/H synthase 2 (Homo sapiens, UniProt P35354).
T4 sequence (P35354 whole entry): T1 sequence (whole entry)
The experiment in a line: Inhibition of human recombinant COX2-mediated 12-HHT formation preincubated for 5 mins before arachidonic acid addition by HPLC analysis. A digest of the protocol:
as §1

The target in the next data set is T5, Prostaglandin E synthase (Homo sapiens, UniProt O14684).
T5 sequence (O14684 whole entry): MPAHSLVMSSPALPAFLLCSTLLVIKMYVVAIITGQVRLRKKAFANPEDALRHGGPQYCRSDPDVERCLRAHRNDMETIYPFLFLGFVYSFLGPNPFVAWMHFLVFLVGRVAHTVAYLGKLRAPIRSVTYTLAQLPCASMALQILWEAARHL
The experiment in a line: Inhibition of mPGES-1-mediated PGE2 formation in interleukin-1beta-stimulated human A549 microsomal membranes preincubated for 15 mins before PGH2 addition by RP-HPLC analysis.

For data set [6], the target named is T6, Prostaglandin G/H synthase 1 (Ovis aries, UniProt P05979).
T6 sequence (P05979 whole entry): T3 sequence (whole entry)
The experiment in a line: Inhibition of ovine COX1-mediated 12-HHT formation preincubated for 5 mins before arachidonic acid addition by HPLC analysis. A digest of the protocol:
as §1

Data set [7] concerns the target T7, Peroxisome proliferator-activated receptor gamma (Homo sapiens) (UniProt P37231).
T7 sequence (whole entry): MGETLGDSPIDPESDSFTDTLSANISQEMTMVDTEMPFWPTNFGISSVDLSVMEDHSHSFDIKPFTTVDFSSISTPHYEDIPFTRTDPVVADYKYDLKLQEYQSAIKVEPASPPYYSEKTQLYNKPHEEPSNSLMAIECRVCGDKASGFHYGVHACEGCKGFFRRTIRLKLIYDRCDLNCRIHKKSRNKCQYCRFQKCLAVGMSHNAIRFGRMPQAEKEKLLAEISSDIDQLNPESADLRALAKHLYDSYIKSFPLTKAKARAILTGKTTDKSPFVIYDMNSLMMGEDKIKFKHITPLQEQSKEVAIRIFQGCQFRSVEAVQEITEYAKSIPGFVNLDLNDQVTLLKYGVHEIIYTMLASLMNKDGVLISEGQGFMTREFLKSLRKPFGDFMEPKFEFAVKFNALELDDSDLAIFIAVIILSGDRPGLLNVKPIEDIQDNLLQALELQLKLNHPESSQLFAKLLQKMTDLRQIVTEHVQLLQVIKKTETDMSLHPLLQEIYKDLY
In words: Activation of human PPARgamma ligand binding domain expressed in COS7 cells at 6 uM by dual luciferase reporter gene assay. Conditions: COS-7. Format: cell-based. A general note: Reporter assays use an easily measured gene product as a stand-in for the process of interest.

Data set [8] deals with T2, Presenilin-1. The experiment in a line: Inhibition of wild-type human presenilin-1 stably overexpressed in CHO cells co-expressing wild-type human amyloid precursor protein assessed as inhibition of amyloid beta 42 formation after 24 hrs by ELISA. In kind it is cell-based.
Data set [9] deals with T8, Polyunsaturated fatty acid 5-lipoxygenase (Homo sapiens, UniProt P09917).
T8 sequence (P09917 whole entry): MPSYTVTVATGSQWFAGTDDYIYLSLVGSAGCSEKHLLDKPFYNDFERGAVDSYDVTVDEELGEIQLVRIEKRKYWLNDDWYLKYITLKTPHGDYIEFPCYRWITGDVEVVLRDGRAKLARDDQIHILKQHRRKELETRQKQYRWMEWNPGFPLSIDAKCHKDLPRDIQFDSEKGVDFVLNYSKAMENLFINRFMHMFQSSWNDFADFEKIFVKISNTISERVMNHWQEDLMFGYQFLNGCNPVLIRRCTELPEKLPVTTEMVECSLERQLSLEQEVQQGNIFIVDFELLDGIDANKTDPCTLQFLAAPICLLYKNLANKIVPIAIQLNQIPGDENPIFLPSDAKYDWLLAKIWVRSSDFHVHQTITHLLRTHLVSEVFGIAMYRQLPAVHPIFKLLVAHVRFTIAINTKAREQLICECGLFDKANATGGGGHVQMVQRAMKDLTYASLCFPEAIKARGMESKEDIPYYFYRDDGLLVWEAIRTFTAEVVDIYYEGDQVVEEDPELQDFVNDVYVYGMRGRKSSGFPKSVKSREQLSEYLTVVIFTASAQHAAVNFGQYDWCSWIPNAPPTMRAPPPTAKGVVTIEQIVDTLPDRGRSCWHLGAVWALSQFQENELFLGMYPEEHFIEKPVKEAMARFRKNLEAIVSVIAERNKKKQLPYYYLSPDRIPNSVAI
The experiment in a line: Inhibition of 5-LO in human PMNL assessed as reduction in 5-LO product formation pre-incubated for 15 mins before addition of arachidonic acid substrate by HPLC analysis. Conditions: read-out: IC50.

Data set [10] deals with T7, Peroxisome proliferator-activated receptor gamma (Homo sapiens). In words: Activation of human PPARgamma ligand binding domain expressed in COS7 cells at 3 uM by dual luciferase reporter gene assay. Format: cell-based. Conditions: COS-7.
Data set [11] deals with NOTCH-1 signaling (Neurogenic locus notch homolog protein 1) (Homo sapiens, UniProt P46531). In words: Inhibition of NOTCH-1 signaling (unknown origin) expressed in CHO cells at 0.5 uM after 24 hrs by dual luciferase reporter gene assay. In kind it is cell-based. Conditions: CHO cells expressing NOTCH-1. A digest of the protocol: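 Dual luciferase Notch reporter read-out in CHO cells. Test compounds were run at 5–50 µM. The γ-secretase inhibitor LY-411575 was run at 0.5 µM as the reference treatment.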

The target in the next data set is Gamma-secretase. In words: Inhibition of CHAPSO-solubilized gamma-secretase isolated from human SH-SY5Y P2 cell membranes assessed as reduction in Abeta(1 to 42) peptide generation from recombinant C100Flag substrate by electrochemiluminescence assay.

Structures are written as SMILES. Some results are limits rather than exact numbers.

What is called EC50 is the midpoint of the concentration-response curve. As usually defined, the IC50 is the concentration that inhibits the measured activity by half. By inhibition is commonly meant the percentage by which the read-out fell short of the control. A low value points to a weak effect.

Sequence of NOTCH-1 signaling (Neurogenic locus notch homolog protein 1) (P46531 whole entry): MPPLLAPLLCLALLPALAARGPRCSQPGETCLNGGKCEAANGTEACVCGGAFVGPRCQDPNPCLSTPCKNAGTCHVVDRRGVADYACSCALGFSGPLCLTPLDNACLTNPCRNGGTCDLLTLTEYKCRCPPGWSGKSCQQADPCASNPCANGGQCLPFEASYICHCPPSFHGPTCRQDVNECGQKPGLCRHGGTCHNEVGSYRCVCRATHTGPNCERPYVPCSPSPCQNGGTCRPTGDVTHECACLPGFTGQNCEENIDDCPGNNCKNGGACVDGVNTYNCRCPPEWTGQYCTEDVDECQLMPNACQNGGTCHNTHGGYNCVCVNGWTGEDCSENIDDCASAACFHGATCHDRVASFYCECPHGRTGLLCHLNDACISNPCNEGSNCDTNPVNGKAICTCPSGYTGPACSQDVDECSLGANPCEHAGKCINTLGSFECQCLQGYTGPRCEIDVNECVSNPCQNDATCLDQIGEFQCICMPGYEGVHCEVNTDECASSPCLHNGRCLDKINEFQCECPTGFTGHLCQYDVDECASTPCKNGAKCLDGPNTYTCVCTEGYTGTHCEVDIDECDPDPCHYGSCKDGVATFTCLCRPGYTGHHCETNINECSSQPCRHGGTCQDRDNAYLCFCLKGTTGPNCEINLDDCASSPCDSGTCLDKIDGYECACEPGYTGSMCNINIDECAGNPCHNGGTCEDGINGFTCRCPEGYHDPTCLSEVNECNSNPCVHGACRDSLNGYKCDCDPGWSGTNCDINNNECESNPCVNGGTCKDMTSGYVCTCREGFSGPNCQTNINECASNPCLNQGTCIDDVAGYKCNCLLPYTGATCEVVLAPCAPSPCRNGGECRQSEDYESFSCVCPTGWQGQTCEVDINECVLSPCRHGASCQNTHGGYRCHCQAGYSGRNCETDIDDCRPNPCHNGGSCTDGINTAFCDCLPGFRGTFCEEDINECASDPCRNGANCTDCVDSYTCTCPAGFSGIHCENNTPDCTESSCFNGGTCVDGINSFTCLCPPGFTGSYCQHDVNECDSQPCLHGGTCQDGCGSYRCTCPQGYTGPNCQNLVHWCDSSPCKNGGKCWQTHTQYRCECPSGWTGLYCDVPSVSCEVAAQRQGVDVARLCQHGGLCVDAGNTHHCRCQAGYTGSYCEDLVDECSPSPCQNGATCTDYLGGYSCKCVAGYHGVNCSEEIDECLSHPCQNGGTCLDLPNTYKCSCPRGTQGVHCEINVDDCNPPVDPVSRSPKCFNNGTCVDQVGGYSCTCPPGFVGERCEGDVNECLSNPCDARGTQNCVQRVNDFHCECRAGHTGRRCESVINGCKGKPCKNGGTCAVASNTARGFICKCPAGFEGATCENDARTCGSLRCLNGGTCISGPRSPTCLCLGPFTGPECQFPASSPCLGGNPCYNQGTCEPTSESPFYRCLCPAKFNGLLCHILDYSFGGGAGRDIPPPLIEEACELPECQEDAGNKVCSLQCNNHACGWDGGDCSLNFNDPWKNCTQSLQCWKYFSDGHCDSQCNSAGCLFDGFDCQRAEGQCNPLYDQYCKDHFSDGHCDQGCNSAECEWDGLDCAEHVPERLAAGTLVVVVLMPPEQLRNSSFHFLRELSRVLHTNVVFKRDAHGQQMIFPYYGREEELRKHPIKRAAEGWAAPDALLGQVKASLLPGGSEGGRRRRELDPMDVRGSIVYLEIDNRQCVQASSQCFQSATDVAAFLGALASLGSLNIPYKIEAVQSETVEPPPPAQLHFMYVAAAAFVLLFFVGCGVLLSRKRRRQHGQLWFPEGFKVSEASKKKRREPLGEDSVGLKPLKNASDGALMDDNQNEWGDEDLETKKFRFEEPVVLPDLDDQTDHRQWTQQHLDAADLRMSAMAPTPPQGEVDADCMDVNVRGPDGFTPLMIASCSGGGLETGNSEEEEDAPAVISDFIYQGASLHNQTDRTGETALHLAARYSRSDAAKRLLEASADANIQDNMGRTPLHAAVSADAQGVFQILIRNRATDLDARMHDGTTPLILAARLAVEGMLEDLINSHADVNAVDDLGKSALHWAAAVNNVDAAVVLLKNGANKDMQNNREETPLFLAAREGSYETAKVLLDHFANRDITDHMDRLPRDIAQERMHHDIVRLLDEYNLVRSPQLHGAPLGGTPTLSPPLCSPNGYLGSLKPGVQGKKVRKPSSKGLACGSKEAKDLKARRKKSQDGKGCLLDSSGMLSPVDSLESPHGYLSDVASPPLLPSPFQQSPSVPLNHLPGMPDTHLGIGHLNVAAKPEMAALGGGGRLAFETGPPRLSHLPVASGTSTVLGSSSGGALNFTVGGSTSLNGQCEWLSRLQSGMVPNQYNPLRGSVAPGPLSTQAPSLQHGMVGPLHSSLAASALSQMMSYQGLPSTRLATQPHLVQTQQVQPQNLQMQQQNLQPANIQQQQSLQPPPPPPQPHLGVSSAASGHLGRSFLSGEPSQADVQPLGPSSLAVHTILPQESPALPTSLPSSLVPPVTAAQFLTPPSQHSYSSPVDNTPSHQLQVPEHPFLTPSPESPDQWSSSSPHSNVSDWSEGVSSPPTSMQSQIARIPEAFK

As for `CCCC/C(=C\c1cc(OCCc2ccc(C(F)(F)F)cc2)ccc1OCc1ccc(C(F)(F)F)cc1)C(=O)O`, the Activity in [1] turned out to be 72.2%; in data set [3], 66.3%; in [7], 72%; in data set [10] it was 21%. On Presenilin-1 [2], the EC50 worked out at 1.3 µM. In addition, the cytotoxicity in [4] is over 50%. Besides, the IC50 is over 10 µM in [5]; 3.1 µM on Prostaglandin E synthase; over 10 µM in data set [6]; 1.5 µM at Presenilin-1 [8]; 0.5 µM in [9].

Take `C[C@H](NC(=O)[C@@H](O)c1cc(F)cc(F)c1)C(=O)N[C@@H]1C(=O)N(C)c2ccccc2-c2ccccc21`: the inhibition at 24 h, 0.5 µM in data set [11] is over 75%.

Turning to `C[C@@H](C(=O)O)c1ccc(-c2ccccc2)c(F)c1` [TARENFLURBIL], the half-maximal inhibitory concentration (IC50) at Gamma-secretase came out at 307 µM.

These data come from ChEMBL document CHEMBL3397016, “SAR-studies of γ-secretase modulators with PPARγ-agonistic and 5-lipoxygenase-inhibitory activity for Alzheimer's disease” (Bioorg Med Chem Lett, 2015).
